Measured values from ChEMBL document CHEMBL1275352, “Selection of evodiamine as a novel topoisomerase I inhibitor by structure-based virtual screening and hit optimization of evodiamine derivatives as antitumor agents” (J Med Chem, 2010).
Calls of active or inactive are those of the source. The calls are words filed in the database; no cut-off is given here.

What was measured:
[1] = biological target: T1, DNA topoisomerase 1 (Homo sapiens) (UniProt P11387); test: Inhibition of DNA topoisomerase 1-mediated supercoiled Escherichia coli pBR322 DNA relaxation at 1 to 50 uM by UV transilluminator analysis
T1 sequence (whole entry): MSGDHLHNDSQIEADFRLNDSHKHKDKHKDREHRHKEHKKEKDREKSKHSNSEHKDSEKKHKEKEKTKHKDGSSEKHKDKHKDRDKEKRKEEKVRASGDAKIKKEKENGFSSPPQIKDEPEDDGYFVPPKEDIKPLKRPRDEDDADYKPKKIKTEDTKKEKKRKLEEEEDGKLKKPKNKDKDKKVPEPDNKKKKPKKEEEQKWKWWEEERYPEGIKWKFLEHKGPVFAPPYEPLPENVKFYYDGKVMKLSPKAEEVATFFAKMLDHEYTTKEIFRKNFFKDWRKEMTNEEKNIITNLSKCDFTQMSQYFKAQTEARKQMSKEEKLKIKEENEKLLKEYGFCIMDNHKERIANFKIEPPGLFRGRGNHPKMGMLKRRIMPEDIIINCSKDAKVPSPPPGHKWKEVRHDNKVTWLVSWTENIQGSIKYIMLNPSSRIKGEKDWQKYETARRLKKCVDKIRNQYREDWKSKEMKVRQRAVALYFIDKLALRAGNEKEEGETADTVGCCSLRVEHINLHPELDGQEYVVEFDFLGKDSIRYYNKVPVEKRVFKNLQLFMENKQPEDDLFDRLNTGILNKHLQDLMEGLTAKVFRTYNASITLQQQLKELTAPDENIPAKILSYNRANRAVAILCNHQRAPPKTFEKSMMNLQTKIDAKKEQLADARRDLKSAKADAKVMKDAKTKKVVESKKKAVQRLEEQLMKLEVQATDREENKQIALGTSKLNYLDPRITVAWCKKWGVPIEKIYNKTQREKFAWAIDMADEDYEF
Procedure, shortened: (§1)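 Purified topoisomerase I was incubated with supercoiled DNA, and inhibition of relaxation by the enzyme was scored. Compounds were tested at concentrations ranging from 1 to 500 μM; an initial screen was run at 500 μM and active compounds were retested at lower concentrations.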

LoVo = test: Cytotoxicity against human LoVo cells after 3 days by MTT assay; format: functional, cell-based
[2] = biological target: T1, DNA topoisomerase 1 (Homo sapiens); test: Inhibition of DNA topoisomerase 1-mediated supercoiled Escherichia coli pBR322 DNA relaxation at 100 uM by UV transilluminator analysis; details: 500 uM; in the assay text read “500 uM” for “100 uM”; procedure, shortened: as §1
A549 = test: Cytotoxicity against human A549 cells after 3 days by MTT assay; format: functional, cell-based
MDA-MB-435 = test: Cytotoxicity against human MDA-MB-435 cells after 3 days by MTT assay; format: functional, cell-based
[3] = biological target: T1, DNA topoisomerase 1 (Homo sapiens); test: Inhibition of DNA topoisomerase 1-mediated supercoiled Escherichia coli pBR322 DNA relaxation at 10 uM by UV transilluminator analysis; procedure, shortened: as §1
[4] = biological target: T1, DNA topoisomerase 1 (Homo sapiens); test: Inhibition of DNA topoisomerase 1-mediated supercoiled Escherichia coli pBR322 DNA relaxation by UV transilluminator analysis; procedure, shortened: as §1
HCT-116 = test: Cytotoxicity against human HCT116 cells after 3 days by MTT assay; format: functional, cell-based; details: HCT-116, 72 h
[5] = Homo sapiens, LoVo, 72 h, read-out: IC50
[6] = Homo sapiens, A549, 72 h, read-out: IC50
[7] = Homo sapiens, MDA-MB-435, 72 h, read-out: IC50

SMILES | inhibition [1] | IC50 (LoVo; [5]) [µM] | inhibition [2] | IC50 (A549; [6]) [µM] | IC50 (MDA-MB-435; [7]) [µM] | inhibition [3] | inhibition [4] | IC50 (LoVo; lovo) | IC50 (A549; a549) | IC50 (MDA-MB-435; mda-mb-435) | IC50 (HCT-116) [µM]
CCCNC(=O)Cn1c2ccccc2[n+]2nc3c(cc12)-c1cccc2cccc-3c12 | Active | 26 | Active | 37 | 77 |  |  |  |  |  | 
CCCOc1ccc(-c2nc3s/c(=C4\C(=O)N(CC(=O)O)c5ccccc54)c(=O)n3n2)cc1 |  |  | Active |  |  | Active | Dose-dependent effect | Not Active | Not Active | Not Active | 
Cc1cc2nc3s/c(=C4\C(=O)N(CC(=O)O)c5ccccc54)c(=O)n3c2cc1C | Active | 240 | Active |  | 170 |  |  |  | Not Active |  | 
CN1c2ccccc2C(=O)N2CCc3c(n(C(=O)c4ccc(Cl)cc4)c4ccccc34)C21 (centres undefined) |  |  | Active | 0.86 | 0.049 |  |  |  |  |  | 2.6
Nc1ccccc1Sc1ccc2c(=O)n3c4ccccc4nc3c3cccc1c23 |  |  | Active |  |  |  |  | Not Active | Not Active | Not Active | 
Cc1ccc(-c2csc3nc4c5ccccc5c(Cl)nn4c(=O)c23)cc1C |  | 190 | Active |  |  |  |  |  | Not Active | Not Active | 
Cc1ccc(S(=O)(=O)c2cc3c(c4nsnc24)C(=O)c2ccccc2C3=O)cc1 |  | 43 | Active | 0.5 | 25 | Active | Dose-dependent effect |  |  |  | 
